The term pIC50 denotes the IC50 on a negative log10 scale, so that one unit is a factor of ten. In general, pKd refers to the negative decadic logarithm of the Kd, by convention in mol/L. The low end stands for a large Kd, the high end for a small Kd. A word on the clearance: it is the volume of plasma or blood freed of the substance per unit of time. The AUC(0-t) is the area under the concentration-time curve up to a stated or last time point. Low readings indicate less exposure, high ones more exposure. For orientation: half-life means the time needed for the level to fall by half in the phase considered. Low values mean rapid decline, high ones slow decline.

Four molecules from ChEMBL document CHEMBL1140436, “Synthesis, biological activity, and preliminary pharmacokinetic evaluation of analogues of a phosphosulfomannan angiogenesis inhibitor (PI-88)” (J Med Chem, 2005) can be followed below.

The target in one data set is T1, Heparanase (Homo sapiens, UniProt Q9Y251).
T1 sequence (Q9Y251 whole entry): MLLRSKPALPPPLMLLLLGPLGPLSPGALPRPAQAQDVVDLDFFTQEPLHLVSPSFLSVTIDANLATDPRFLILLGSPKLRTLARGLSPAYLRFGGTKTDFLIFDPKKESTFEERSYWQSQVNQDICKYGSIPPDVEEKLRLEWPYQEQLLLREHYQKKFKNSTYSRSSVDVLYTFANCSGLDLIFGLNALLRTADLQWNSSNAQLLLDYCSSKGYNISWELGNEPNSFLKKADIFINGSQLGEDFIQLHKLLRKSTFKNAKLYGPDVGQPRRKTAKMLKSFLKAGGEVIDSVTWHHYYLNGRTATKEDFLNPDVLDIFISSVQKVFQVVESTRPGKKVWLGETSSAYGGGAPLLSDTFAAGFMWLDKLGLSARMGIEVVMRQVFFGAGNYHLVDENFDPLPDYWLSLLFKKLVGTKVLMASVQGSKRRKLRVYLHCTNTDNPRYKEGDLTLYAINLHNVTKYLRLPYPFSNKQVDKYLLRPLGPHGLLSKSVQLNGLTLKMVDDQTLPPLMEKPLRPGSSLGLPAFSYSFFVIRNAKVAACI
Put plainly: Inhibitory activity against human platelet heparanase by Microcon ultrafiltration assay. The procedure, abridged: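 Platelet-derived heparanase (100 ng) in 40 mM acetate pH 5.0, 0.1 mg/mL BSA with inhibitor, preequilibrated 10 min at 22 °C. Started with 5 μM [3H]HS, 4 h at 22 °C. Cleaved fragments separated by 10 kDa ultrafiltration and counted; activity = 4 h minus time-0 filtrate, compared with inhibitor-free control. IC50.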

Data set [1] deals with Fibroblast growth factor 2 (Homo sapiens, UniProt P09038). Put plainly: Binding affinity for FGF2 by BIAcore solution affinity assay. The procedure, abridged: (§1)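 Surface plasmon resonance solution affinity assay: growth factor preequilibrated with ligand in solution, then injected; specific binding after background subtraction converted to free protein concentration under mass-transport conditions. Kd derived assuming 1:1 stoichiometry; duplicates averaged where measured.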
Fibroblast growth factor 2, sequence (P09038 143-288 limits assumed): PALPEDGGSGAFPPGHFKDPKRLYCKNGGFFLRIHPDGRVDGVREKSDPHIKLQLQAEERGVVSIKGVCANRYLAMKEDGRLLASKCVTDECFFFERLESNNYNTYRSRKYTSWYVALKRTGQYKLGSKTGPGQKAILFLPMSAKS
(SPR reads the build-up and loss of mass on a sensor chip optically.)

For data set [2], the system named is Human alphaherpesvirus 1. Put plainly: Inhibition of cell to cell spread of HSV1. The class given is functional, organism-based, Human herpesvirus 1 strain KOS. Conditions: Human alphaherpesvirus 1, KOS321. The procedure, abridged: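 African green monkey kidney monolayers infected with HSV-1 KOS321, then 5-fold compound dilutions (0.032–20 μM) in serum-free overlay for 3 days at 37 °C. Area of 20 plaques measured from images, expressed relative to mock-treated cells. IC50 derived.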

Data set [3] in a line: Clearance in male Sprague-Dawley rat administered with 2.5 mg/kg, iv. The class given is ADME, organism-based. Also noted: dose 2.5 mg/kg, route intravenous. The settings on record: in vivo. The procedure, abridged:
(§2)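 Plasma sampled predose to 48 h, counted in triplicate by liquid scintillation, no decay correction; <3× background excluded. Apparent parameters from notionally linear log-concentration phase; mean ± SD, n = 4.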

For the next data set, the system named is Rattus norvegicus. Put plainly: Plasma concentration in male Sprague-Dawley rat administered with 2.5 mg/kg, iv. The class given is ADME, organism-based. Conditions: in vivo. Also on record: dose 2.5 mg/kg, route intravenous. The procedure, abridged: as §2
In data set [4] the target is Fibroblast growth factor 1 (Homo sapiens, UniProt P05230). Put plainly: Binding affinity for FGF1 by BIAcore solution affinity assay. The procedure, abridged: as §1
Fibroblast growth factor 1, sequence (P05230 whole entry): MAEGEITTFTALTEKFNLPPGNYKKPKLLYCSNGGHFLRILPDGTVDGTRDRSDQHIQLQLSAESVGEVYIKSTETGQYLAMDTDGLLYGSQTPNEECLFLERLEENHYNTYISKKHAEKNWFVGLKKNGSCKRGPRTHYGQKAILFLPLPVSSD
A short description of data set [5]: Volume of distribution in male Sprague-Dawley rat administered with 2.5 mg/kg, iv. The settings on record: in vivo, read-out: Vdss. Also noted: dose 2.5 mg/kg, route intravenous. The class given is ADME, organism-based. The procedure, abridged:
as §2

Data set [6] has as its system Human alphaherpesvirus 1. Put plainly: Inhibition of HSV1 infection. The class given is functional, organism-based, Human herpesvirus 1 strain KOS. Conditions: Human alphaherpesvirus 1, KOS321.
Data set [7] can be described thus: Area under curve (0-12h) male Sprague-Dawley rat administered with 2.5 mg/kg, iv. Conditions: in vivo. The class given is ADME, organism-based. Also noted: time < 12 hr, dose 2.5 mg/kg, route intravenous. The procedure, abridged:
as §2

Data set [8] in a line: Half life in male Sprague-Dawley rat administered with 2.5 mg/kg, iv. The class given is ADME, organism-based. Also on record: dose 2.5 mg/kg, route intravenous. Conditions: in vivo. The procedure, abridged:
as §2

In data set [9] the target is T2, Vascular endothelial growth factor A, long form (Homo sapiens, UniProt P15692).
T2 sequence (P15692 whole entry): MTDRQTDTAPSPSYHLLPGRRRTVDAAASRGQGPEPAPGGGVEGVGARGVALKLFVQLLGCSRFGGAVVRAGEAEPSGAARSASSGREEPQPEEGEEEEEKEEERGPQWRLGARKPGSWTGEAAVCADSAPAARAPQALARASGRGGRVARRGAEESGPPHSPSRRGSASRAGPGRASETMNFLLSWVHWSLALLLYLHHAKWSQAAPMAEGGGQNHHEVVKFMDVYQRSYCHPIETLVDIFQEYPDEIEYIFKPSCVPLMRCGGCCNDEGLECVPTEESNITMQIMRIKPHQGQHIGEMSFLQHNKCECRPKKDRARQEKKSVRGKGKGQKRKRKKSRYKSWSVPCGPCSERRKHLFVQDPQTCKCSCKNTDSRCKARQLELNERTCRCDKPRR
Put plainly: Binding affinity for VEGF by BIAcore solution affinity assay. The procedure, abridged:
as §1

pIC50, pKd: −log10 of the molar value.

For `CCCCCCCCO[C@H]1O[C@H](CO)[C@@H](O)[C@H](O)[C@@H]1O[C@H]1O[C@H](CO)[C@@H](O)[C@H](O[C@H]2O[C@H](CO)[C@@H](O)[C@H](O[C@H]3O[C@H](CO)[C@@H](O)[C@H](O[C@H]4O[C@H](CO)[C@@H](O)[C@H](O)[C@@H]4O)[C@@H]3O)[C@@H]2O)[C@@H]1O`, the results for the pIC50 at Heparanase, in the data set on Human alphaherpesvirus 1 [2] and in the data set with Human alphaherpesvirus 1 [6] were 5.79, 6.40 and 6.00, respectively. Also, the pKd in data set [1] was 7.17; in [4], 9.84; in data set [9] it was 8.77. The clearance in [3] was 1.39 mL/min/kg. This molecule returned a Cp in the data set on Rattus norvegicus of 35600 ng/mL. Besides, the Vd in data set [5] was found to be 0.0229 L. In [7], this molecule yielded an AUC(0-t) at 12 h of 29700 ng·h/mL. This molecule also gave a half-life in [8] of 66 min.
With `O=C(CCCC[C@@H]1SC[C@@H]2NC(=O)N[C@@H]21)NCCCCCC(=O)N[C@H]1O[C@H](CO)[C@@H](O)[C@H](O)[C@@H]1O[C@H]1O[C@H](CO)[C@@H](O)[C@H](O[C@H]2O[C@H](CO)[C@@H](O)[C@H](O[C@H]3O[C@H](CO)[C@@H](O)[C@H](O[C@H]4O[C@H](CO)[C@@H](O)[C@H](O)[C@@H]4O)[C@@H]3O)[C@@H]2O)[C@@H]1O`, the pIC50 was 5.73 on Heparanase, 5.52 in the data set with Human alphaherpesvirus 1 [2] and 5.70 in the data set on Human alphaherpesvirus 1 [6]. In addition, the values for the pKd in data set [1], in data set [4] and in [9] were 7.08, 9.41 and 8.14, respectively. Further, in data set [3], the clearance is 6.33 mL/min/kg. The Cp in the data set with Rattus norvegicus is 14000 ng/mL. Besides, the Vd in [5] turned out to be 0.0551 L. The molecule further returned an AUC(0-t) at 12 h in [7] of 6500 ng·h/mL. Moreover, in data set [8], the half-life was 47.4 min.
As for `O=C(COc1ccccc1)N[C@H]1O[C@H](CO)[C@@H](O)[C@H](O)[C@@H]1O[C@H]1O[C@H](CO)[C@@H](O)[C@H](O[C@H]2O[C@H](CO)[C@@H](O)[C@H](O[C@H]3O[C@H](CO)[C@@H](O)[C@H](O[C@H]4O[C@H](CO)[C@@H](O)[C@H](O)[C@@H]4O)[C@@H]3O)[C@@H]2O)[C@@H]1O`, the figures for the pIC50 on Heparanase, with Human alphaherpesvirus 1 [2] and in the data set with Human alphaherpesvirus 1 [6] were 5.69, 5.30 and 5.15, respectively. In addition, the figures for the pKd in data set [1], in data set [4] and in data set [9] were 6.95, 9.18 and 8.15, respectively.
For `OC[C@H]1O[C@H](O[C@@H]2[C@H](O)[C@@H](O[C@@H]3[C@H](O)[C@@H](O[C@@H]4[C@H](O)[C@@H](O[C@@H]5[C@@H](OCc6ccccc6)O[C@H](CO)[C@@H](O)[C@@H]5O)O[C@H](CO)[C@H]4O)O[C@H](CO)[C@H]3O)O[C@H](CO)[C@H]2O)[C@@H](O)[C@@H](O)[C@@H]1O`, the pIC50 against Heparanase was 5.74; in the data set on Human alphaherpesvirus 1 [2] it was 6.00; with Human alphaherpesvirus 1 [6] it was 5.70. The pKd in [1] was 7.07; in data set [4], 9.92; in data set [9], 8.77. This molecule also had a clearance in data set [3] of 3.32 mL/min/kg. The molecule also returned a Cp in the data set with Rattus norvegicus of 20500 ng/mL. For the same molecule, the Vd in data set [5] is 0.0384 L. This molecule showed an AUC(0-t) at 12 h in data set [7] of 12600 ng·h/mL. The same molecule had a half-life in [8] of 49.8 min.
